TRPC4 inh: blocks the mouse TRPC4 cation channel; HEK293 TRPC4beta/mu-opioid, DAMGO-evoked Fluo4 calcium flux; hits give low values; B-score at 10 µM; hit rate 0.39% among 300,000;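 active means B-score over 3 SD under the library average, no early fluorescence shift, positive overall ratio signal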
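System: stable TRPC4beta/mu-opioid receptor HEK293 cells; Dosing: single-point compound dosing; Measured by: Fluo4 Ca2+ flux fluorescence; Read-out basis: per-well B score of integrated baseline-normalized Fluo4 ratio.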
TRPC4 act: TRPC4 (mouse) channel activation; B-score at 10 µM; HEK293 TRPC4beta/mu-opioid, Fluo4 calcium fluorescence; hits give high values; hit rate 0.49% among 310,000; Q9QUQ5;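 active means B-score above 5 SD of library B-scores, and initial fluorescence ratio not above library mean plus 5 SD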;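 further: positive B-score marks a calcium rise read as TRPC4 activation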
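Technique: kinetic Fluo4 calcium fluorescence; Test system: TRPC4beta and mu-opioid receptor HEK293 stable cells; Measure: B-scored integrated calcium fluorescence ratio; Benchmarks: low control buffer alone, high control maximal DAMGO; Schedule: 45 min room-temperature Fluo4 loading, 110 s read.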
TRPC6 inhibitor: inhibitors of mouse TRPC6 channel. Q61143. HEK293-TRPC6, membrane potential dye, ACh-evoked depolarization; hits give low values. B-score at 10 µM. hit rate 1.1% among 310,000;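 active means B-score under library mean minus 3 SD, initial fluorescence not abnormally high, positive integrated signal ratio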;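 further: B-score derived from integrated fluorescence ratio over the kinetic read; more negative B-score means stronger inhibition of depolarization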
TRPC4 potent: allosteric potentiators of mouse TRPC4 channel. Q9QUQ5. HEK293 TRPC4beta/mu-opioid, DAMGO EC20, Fluo-4 Ca2+ flux; hits give high values. B-score at 10 µM. hit rate 0.42% among 310,000. AID 2227;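 active means B-score of calcium response area above 5 SD of library B-scores, with initial fluorescence ratio within 5 SD of library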
TRPC6 activator: mouse TRPC6 channel activation | B-score at 10 µM | Q61143 | HEK293-TRPC6 membrane potential dye fluorescence; hits give high values | hit rate 0.13% among 310,000;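 active means B-score of the integrated fluorescence ratio above library mean plus 3 SD, and starting fluorescence ratio within library mean plus 5 SD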;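 further: higher score means more depolarization so channel activation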
TRPC4 spec 2: mouse TRPC4 off-target activity of TRPC6 inhibitors, second screen; shares compounds with TRPC6 inhibitor; HEK293 TRPC4/MOR, membrane potential dye fluorescence; channel activated by saturating DAMGO dose; inhibition, % at 10 µM; hit rate 42% among 920;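 active means compounds whose fluorescence signal differed from control wells by over 3 SD, either direction, in both duplicate plates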
TRPC4 spec: mouse TRPC4 off-target activity of TRPC6 inhibitors; shares compounds with TRPC6 inhibitor; HEK293 TRPC4/mu-opioid, membrane potential fluorescence; activity change, negative = inhibition, % at 10 µM; hit rate 61% among 920; AID 2777;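 active means rise or fall in signal beyond 3 SD of buffer-only wells in both replicate plates, either sign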;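 further: integrated kinetic ratio of fluorescence range over baseline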
HEK293 MPD ctr 2-1: parental HEK293 nonspecific activity of TRPC6 inhibitors, second screen | shares compounds with TRPC6 inhibitor | parental HEK293 membrane potential dye fluorescence; maximal acetylcholine challenge after compound addition | signal change vs control, % at 10 µM | hit rate 31% among 920;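 active means membrane potential signal moving either way by over 3 SD of the maximum-effect control, in both duplicate plates, meaning non-specific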
HEK293 MPD ctr-1: checks TRPC6 inhibitor effects in parental HEK293 cells. parental HEK293 membrane potential dye fluorescence. hit rate 60% among 920. shares compounds with TRPC6 inhibitor. membrane potential signal change, % at 10 µM;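 active means membrane potential signal shifting up or down by more than 3 SD of buffer-only wells, on both duplicate plates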
HEK293 MPD ctr-2: checks TRPC6 modulator effects in parental HEK293 cells; shares compounds with TRPC6 inhibitor; membrane potential dye fluorescence; membrane potential signal change, % at 10 µM; hit rate 51% among 2,400; AID 488924;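 active means membrane potential signal moves up or down beyond 5 SD from buffer-only wells, on both duplicate plates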
HEK293 MPD ctr 2-2: parental HEK293 nonspecific activity of TRPC6 modulators, second screen; shares compounds with TRPC6 inhibitor; membrane potential dye fluorescence; after compound, maximal acetylcholine stimulation; inhibition, % at 10 µM; hit rate 14% among 2,400;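 active means membrane potential signal drops by more than 5 SD from the mean control signal, in both duplicate plates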
TRPC4/MOR mod: selectivity of TRPC6 modulators against mouse TRPC4 | shares compounds with TRPC6 inhibitor | AID 488927 | hit rate 69% among 2,400 | HEK293 TRPC4/mu-opioid, membrane potential fluorescence | percent change from control (negative = decrease, positive = increase), % at 10 µM;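 active means membrane potential signal moved up or down beyond 5 SD of buffer control wells, in both duplicate plates, actives on both sides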
TRPC4 ctr inh 2: mouse TRPC4 off-target activity of TRPC6 modulators, second screen | HEK293 TRPC4/mu-opioid, membrane potential dye fluorescence; stimulated with maximal-effect DAMGO | hit rate 55% among 2,400 | inhibition, % at 10 µM | shares compounds with TRPC6 inhibitor;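 active means drop in membrane potential signal beyond 5 SD of the control wells in both duplicate plates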;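 further: TRPC4 counter screen for TRPC6 hits run under conditions tuned for TRPC6 not TRPC4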
TRPC6 block conf: mouse TRPC6 inhibitor confirmation | shares compounds with TRPC6 inhibitor | HEK293-TRPC6, membrane potential dye, ACh-evoked depolarization | inhibition, % at 10 µM | hit rate 43% among 3,300 | AID 488960;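 active means fluorescence ratio falls more than 5 SD below the full-stimulation control mean, in both duplicate runs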;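 further: integrated fluorescence ratio of peak minus minimum over baseline after agonist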
TRPC6 act confirm: mouse TRPC6 activator confirmation; shares compounds with TRPC6 inhibitor; HEK293-TRPC6 membrane potential dye fluorescence, FDSS; activation, % at 10 µM; hit rate 11% among 2,800;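 active means ratio signal rise beyond 5 SD above unstimulated control wells' mean, seen in both duplicate runs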
Of the large screens only hits and unclear results are named; the others gave an inactive call (follow-up assays come after a bar, where shown). An excerpt weighted towards active compounds, which were near 2.3% of everything screened.

CN1CCN(c2nc3c(c(=O)[nH]c(=O)n3C)n2CCCSc2nnnn2-c2ccccc2)CC1	TRPC6 inhibitor -6.53 | HEK293 MPD ctr-2 -212.0% | HEK293 MPD ctr 2-2 inactive | TRPC4/MOR mod -28.5% | TRPC4 ctr inh 2 inactive | TRPC6 block conf inactive | TRPC6 act confirm inactive
C(=N\Nc1nc2ccccc2[nH]1)/c1c[nH]c2ccccc12	TRPC6 inhibitor -9.66 | HEK293 MPD ctr-2 -105.0% | HEK293 MPD ctr 2-2 inactive | TRPC4/MOR mod -26.0% | TRPC4 ctr inh 2 74.0% | TRPC6 block conf 55.5% | TRPC6 act confirm inactive
N=c1c2c(-c3ccccc3)c(-c3ccccc3)n(Cc3ccco3)c2ncn1CCN1CCOCC1	TRPC6 inhibitor -9.9 | TRPC4 spec 2 40% | TRPC4 spec 3.4% | HEK293 MPD ctr 2-1 208% | HEK293 MPD ctr-1 8.2% | TRPC6 block conf inactive | TRPC6 act confirm inactive
CCC1CCCCN1CCCNC(=O)c1ccc2c(c1)c(C)c(C)n2C (stereo not drawn)	none
Cc1ccc(CS(=O)(=O)Cc2ccc(C(=O)NC3CCCCCC3)o2)cc1	none
O=S(=O)(NC1CCSc2ccccc21)c1ccc(Cl)nc1 (stereo not drawn)	TRPC6 inhibitor -6.16 | HEK293 MPD ctr-2 inactive | HEK293 MPD ctr 2-2 inactive | TRPC4/MOR mod inactive | TRPC4 ctr inh 2 inactive | TRPC6 block conf inactive | TRPC6 act confirm inactive
CCOc1ccc(Nc2nc(N)c3ccccc3n2)cc1	none
COc1cccc(C(c2nnnn2CCc2ccccc2)N2CCN(c3ccccc3)CC2)c1OC (stereo not drawn)	none
CCOC(=O)C1(Cc2ccccc2)CCN(Cc2csc(C(C)=O)c2)CC1	none
Cc1ccc(-c2nnc(CSc3nc(C(C)C)nc4sc(C)c(C)c34)o2)cc1	TRPC6 inhibitor -5.5 | HEK293 MPD ctr-2 inactive | HEK293 MPD ctr 2-2 inactive | TRPC4/MOR mod inactive | TRPC4 ctr inh 2 inactive | TRPC6 block conf inactive | TRPC6 act confirm inactive
CCOC(=O)CCSc1nnc(-c2cccnc2)n1-c1ccccc1OC	TRPC4 inh -8
CC(=O)CCc1ccc(OCCCCN2CCC(Cc3ccccc3)CC2)cc1	TRPC6 inhibitor -8.39 | HEK293 MPD ctr-2 inactive | HEK293 MPD ctr 2-2 inactive | TRPC4/MOR mod inactive | TRPC4 ctr inh 2 70.0% | TRPC6 block conf 46.0%
CN1CCC(OC(=O)COc2ccc(Br)cc2)CC1	TRPC6 inhibitor -5.5 | HEK293 MPD ctr-2 inactive | HEK293 MPD ctr 2-2 inactive | TRPC4/MOR mod 13% | TRPC4 ctr inh 2 inactive | TRPC6 block conf inactive
Cc1cc(C)n(-c2nc(SCC(=O)O)c3c4c(sc3n2)COC(C)(C)C4)n1	none
CC(C)C(NC(=O)c1c(F)cccc1F)C(=O)NCC(c1ccccc1)N(C)C (stereo not drawn)	TRPC6 inhibitor -5.1 | HEK293 MPD ctr-2 inactive | HEK293 MPD ctr 2-2 inactive | TRPC4/MOR mod 55% | TRPC4 ctr inh 2 58% | TRPC6 block conf inactive
O=C(c1cccc(S(=O)(=O)N2CCCCCC2)c1)N1CCN(c2ccccc2)CC1	TRPC6 inhibitor -5.15 | HEK293 MPD ctr-2 105.5% | HEK293 MPD ctr 2-2 inactive | TRPC4/MOR mod 19.0% | TRPC4 ctr inh 2 inactive | TRPC6 block conf inactive
CCOC(=O)C1(CCOC)CCN(C(=O)Cc2ccc3ccccc3c2)CC1	none
COc1ccccc1N1CCN(C(c2cccs2)C(C)NC(=O)C(=O)N2CCOCC2)CC1 (stereo not drawn)	none
CCOCCCNC(=O)CCCOc1ccccc1	TRPC6 inhibitor -5.5 | HEK293 MPD ctr-2 inactive | HEK293 MPD ctr 2-2 inactive | TRPC4/MOR mod inactive | TRPC4 ctr inh 2 inactive | TRPC6 block conf inactive | TRPC6 act confirm inactive
O=C(N/N=C\c1ccc([N+](=O)[O-])s1)C1COc2ccccc2O1 (stereo not drawn)	none
N=c1c(C(=O)NCC2CCCO2)cc2c(=O)n3ccccc3nc2n1Cc1ccccc1Cl (stereo not drawn)	TRPC6 inhibitor -6.7, TRPC4 potent 78 | TRPC4 spec 2 48% | TRPC4 spec inactive | HEK293 MPD ctr 2-1 inactive | HEK293 MPD ctr-1 -456% | TRPC6 block conf inactive | TRPC6 act confirm inactive
Cc1ccc(S(=O)(=O)C2CS(=O)(=O)CC2O)cc1 (stereo not drawn)	none
Cc1cc(=O)n2c(C(=O)Nc3ccc(C(=O)OC(C)C)cc3)c(C(=O)Nc3ccccc3)sc2n1	none
Cc1c(CCOC(=O)c2ccccc2)sc[n+]1CC(=O)c1ccc(Br)cc1	none
CCOC(=O)c1c(C)n(-c2ccc(C)cc2)c2ccc(O)c(CN(C)C)c12	TRPC6 inhibitor -5.7 | HEK293 MPD ctr-2 -96% | HEK293 MPD ctr 2-2 inactive | TRPC4/MOR mod -18% | TRPC4 ctr inh 2 62% | TRPC6 block conf 51% | TRPC6 act confirm inactive
